This is a sample that favours compounds with a hit; in the whole collection about 4.7% have one here.
MrgX1 ag: human MrgX1 receptor agonism, primary screen; Q96LB2; MrgX1-HEK293 cells, Fluo-4 calcium fluorescence, agonist mode; hits give high values; B-score at 10 µM; 0.44% of 310,000 active;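 active = calcium response B-score plate-corrected fluorescence ratio at least 3 library SD, with starting fluorescence B-score inside 5 SD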
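Assay system: stable human MrgX1 HEK293 cell line. Quantity: 15,000 cells per well. Schedule: cells plated overnight, dye loaded 0.5 h 37 °C, 0.5 h room temperature. Detection: Fluo-4 NW calcium-flux fluorescence, kinetic read. Read-out basis: peak-minus-minimum fluorescence over baseline, converted to B scores. Control set: positive and negative control wells on each plate.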
MrgX1 PAM: allosterically activates human MrgX1 receptor signaling. Q96LB2. MrgX1-HEK293, Fluo-4 calcium flux, FDSS; hits give high values. B-score at 10 µM. 0.63% of 310,000 active. AID 588675;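 active = plate-corrected calcium response at least 3 library SD above typical, normal starting fluorescence, not activating the receptor alone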;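 also: compound read alongside a low EC10 to EC30 dose of BAM8-22 agonist; peak minus trough fluorescence over baseline measured at the second addition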
RGS4 inh: inhibitors of human RGS4. HEK293 M3R/RGS4 inducible, Fluo-4 calcium flux; hits give high values; triggered by carbachol at its EC20. B-score at 10 µM. 0.45% of 310,000 active. AID 463165;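 active = B-score, a plate-corrected calcium signal, over three deviations above library mean, with baseline fluorescence within five deviations of library mean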;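 also: RGS4 expression induced by doxycycline in cells with stable M3 receptor; B-score is computed from the integrated fluorescence ratio over baseline after carbachol; higher B-score means a larger calcium signal and so more RGS4 inhibition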
Cl transport mod: KCC2 (human) Cl- transport modulation; 2.2% of 190,000 active; KCC2 cells, thallium flux FluoZin-2 fluorescence; B-score of Tl+ flux slope (higher = more flux/activation; lower = inhibition) at 10 µM;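 active = thallium flux slope and its plate-corrected score both differing from the plate sample mean at a set confidence after two filtering rounds, in either direction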;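 also: slope of fluorescence scaled to starting intensity during 10 to 20 s after thallium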
Target sequence (Q9H2X9 whole entry, looked up): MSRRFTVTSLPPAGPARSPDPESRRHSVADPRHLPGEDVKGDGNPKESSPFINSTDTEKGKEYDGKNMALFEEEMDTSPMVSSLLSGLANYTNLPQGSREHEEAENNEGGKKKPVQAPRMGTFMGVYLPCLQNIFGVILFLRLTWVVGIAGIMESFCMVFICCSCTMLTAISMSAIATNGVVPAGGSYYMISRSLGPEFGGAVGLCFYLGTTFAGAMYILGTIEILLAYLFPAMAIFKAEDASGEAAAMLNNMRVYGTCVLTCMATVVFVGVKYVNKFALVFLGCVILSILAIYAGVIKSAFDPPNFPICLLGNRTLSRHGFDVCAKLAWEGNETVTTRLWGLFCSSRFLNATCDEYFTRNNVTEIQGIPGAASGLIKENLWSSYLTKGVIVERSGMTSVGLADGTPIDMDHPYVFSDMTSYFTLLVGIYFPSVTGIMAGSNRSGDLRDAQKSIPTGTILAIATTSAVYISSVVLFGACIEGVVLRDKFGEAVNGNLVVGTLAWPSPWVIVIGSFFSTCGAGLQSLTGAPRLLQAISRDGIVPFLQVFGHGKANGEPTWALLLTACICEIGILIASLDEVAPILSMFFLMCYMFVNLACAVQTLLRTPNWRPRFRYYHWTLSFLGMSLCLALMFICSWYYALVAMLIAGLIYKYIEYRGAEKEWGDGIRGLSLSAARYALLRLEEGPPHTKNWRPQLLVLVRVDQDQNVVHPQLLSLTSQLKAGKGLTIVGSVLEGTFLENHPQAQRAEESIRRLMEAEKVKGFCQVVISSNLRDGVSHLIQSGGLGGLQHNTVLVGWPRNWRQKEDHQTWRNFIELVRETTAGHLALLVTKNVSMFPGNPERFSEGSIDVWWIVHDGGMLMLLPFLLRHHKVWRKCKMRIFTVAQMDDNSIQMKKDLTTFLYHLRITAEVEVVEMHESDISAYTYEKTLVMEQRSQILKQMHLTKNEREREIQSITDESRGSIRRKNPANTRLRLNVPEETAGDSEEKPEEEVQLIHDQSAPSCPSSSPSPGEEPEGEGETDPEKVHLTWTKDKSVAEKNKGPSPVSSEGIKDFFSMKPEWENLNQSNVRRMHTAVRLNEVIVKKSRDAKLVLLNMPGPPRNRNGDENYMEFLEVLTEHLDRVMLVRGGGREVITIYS
RGS4 pot: potentiators or activators of RGS4; B-score at 10 µM; HEK293 M3R/inducible RGS4, carbachol calcium flux Fluo4; hits give low values; 0.92% of 310,000 active;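 active = B-score of the integrated calcium signal more than 4 SD below the library mean, with starting fluorescence not abnormally high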;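 also: negative B-score means reduced calcium response which marks RGS4 activation or potentiation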
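Assay system: Inducible-RGS4 HEK293 cells carrying M3 receptor | Schedule: Compound preincubation 20 min at room temperature before agonist | Signal: Kinetic calcium fluorescence imaging with Fluo4-AM dye, 2 µM | Read-out basis: B score from integrated fluorescence ratio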
MrgX1 antagonist: human MrgX1 receptor antagonism, primary screen | 1.3% of 310,000 active | B-score at 10 µM | AID 588676 | Q96LB2 | MRGX1-HEK293 calcium flux, Fluo-4, BAM8-22 antagonism; hits give low values;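 active = calcium-response B-score plate-corrected more than 3 library SD below zero, starting fluorescence within 5 deviations, no agonist response on first addition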;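 also: peak minus trough fluorescence over baseline after final BAM8-22 challenge near maximal dose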
KCC2 secondary: confirmation of human KCC2 transport modulators. HEK293-KCC2, thallium flux, FluoZin2 fluorescence; hits give high values. AID 1713. shares compounds with Cl transport mod. 15% of 3,700 active. normalised thallium flux (F/F0 slope) at 10 µM;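 active = thallium flux slope above the same plate's solvent-only control mean plus 3 SD; inconclusive = the two replicate wells disagree; inactive = no significant difference from solvent-only control wells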
KCC2 bumet counter: bumetanide-insensitive thallium flux in KCC2 cells with ouabain, counter-screen. shares compounds with Cl transport mod. HEK293-KCC2 + bumetanide/ouabain, thallium flux FluoZin2; hits give high values. normalized thallium flux at 10 µM. 49% of 3,700 active;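 active = thallium entry rate above the same plate's blocked-transporter control wells by more than 3 SD; inconclusive = the two repeat wells disagree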;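 also: raw slope of fluorescence over initial fluorescence between 10 and 20 s after thallium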
KCC2 secondary2: KCC2 (human) modulation, second secondary assay; shares compounds with Cl transport mod; HEK293-KCC2, thallium flux FluoZin2 fluorescence; actives lie on both sides; F/F0 rise rate, 10–20 s post-thallium; normalized thallium flux at 10 µM; 23% of 3,700 active; AID 1715;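 active = thallium flux slope more than 3 SD above or below the plate's solvent-only control mean, mostly below; inconclusive = the two repeat wells disagreed; inactive = no significant shift from solvent-only controls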
HEK counter1: acts in parental HEK cells, KCC2 counter-screen; 46% of 3,700 active; shares compounds with Cl transport mod; thallium flux rate (normalised fluorescence) at 10 µM; HEK293 parental cells, thallium flux FluoZin2, ouabain; baseline-ratio fluorescence slope, 10–20 s after thallium; AID 1716;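 active = thallium flux rate significantly above the same plate's solvent-only control wells, beyond their mean plus 3 SD; inconclusive = the two replicate wells gave conflicting results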
KCC2 retest ouab: KCC2 (human) modulation, ouabain retest. AID 1717. shares compounds with Cl transport mod. raw Tl+ flux slope (below DMSO = inhibition, above = activation) at 10 µM. 48% of 3,700 active. HEK293-KCC2, thallium flux FluoZin2 fluorescence; bidirectional: low = inhibitor, high = activator;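 active = thallium flux slope beyond 3 SD from same-plate DMSO control mean in most replicates, usually higher, sometimes lower; inconclusive = repeat tests gave conflicting results; inactive = no significant difference from controls in most replicates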;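 also: slope of initial-normalized fluorescence between seconds 10 and 20 after thallium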
HEK293 Tl flux2: parental HEK flux effect, counter-screen 2; HEK293 parental, thallium flux FluoZin-2 fluorescence slope; shares compounds with Cl transport mod; 33% of 3,700 active; thallium flux slope at 10 µM;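 active = thallium flux slope above the same plate's solvent-control mean plus 3 SD in both duplicate wells; inconclusive = duplicate wells that disagreed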;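 also: run without ouabain in cells lacking the KCC2 cotransporter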
MrgX1 PAM conf: human MrgX1 positive allosteric modulation, re-confirmation; shares compounds with MrgX1 PAM; MrgX1-HEK293, Fluo-4 calcium fluorescence, FDSS; 13% of 1,200 active; activation (ratio percentage), % at 10 µM; AID 602413;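 active = ratio at least 3 SD above the weak peptide control, stable starting fluorescence, no direct agonism earlier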;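 also: compound followed by low BAM8-22 agonist challenge near EC20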
MrgX1 antag conf: human MrgX1 receptor antagonism, re-confirmation screen; shares compounds with MrgX1 antagonist; MrgX1-HEK293, BAM8-22 calcium flux, Fluo-4; hits give low values; remaining BAM8-22 calcium response % of control (hits give low values), % at 10 µM; 19% of 2,300 active; AID 602420;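 active = remaining agonist calcium response no higher than 100% minus 3 SD of agonist-only control wells, with starting fluorescence near control levels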;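 also: agonist BAM8-22 given at a near maximal EC90 to ECmax level; peak minus minimum fluorescence divided by baseline after agonist addition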
HEK293 Ca flux: activity in parental HEK293 cells lacking MrgX1; shares compounds with MrgX1 antagonist; Fluo-4 calcium fluorescence, FDSS; fluorescence ratio F(max-min)/F0 at 10 µM; 2% of 4,000 active; AID 624111;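 active = duplicate-averaged calcium fluorescence ratio at least three times the standard deviation of buffer wells, a nonspecific response in parental cells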
HEK293 Ca counter: MrgX1 allosteric activator counter-screen hit in parental HEK293 cells. parental HEK293 calcium flux, Fluo-4 fluorescence ratio; hits give high values. fluorescence ratio F(max-min)/F0 at 10 µM. 0.4% of 4,000 active. shares compounds with MrgX1 antagonist. AID 624114;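 active = calcium fluorescence ratio, averaged over duplicates, at least 3 SD of the buffer-well ratio, meaning a nonspecific response in receptor-free cells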;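 also: untransfected parental HEK293 lacking MrgX1 used as counterscreen for MrgX1 allosteric activators; fluorescence change taken during the second addition on a kinetic imager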
HEK293 Ca cntr2: MrgX1 activator counter-screen hit in parental HEK293 cells; shares compounds with MrgX1 antagonist; Fluo-4 calcium fluorescence (FDSS); hits give high values; fluorescence ratio F(max-min)/F0 at 10 µM; 8.7% of 4,000 active; AID 624115;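 active = calcium fluorescence ratio at least three times the spread of buffer wells, meaning a non-specific response in parental cells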
Numbers stand for hits.

Results for CCn1c(=O)n(CC)c2cc(S(=O)(=O)N3CCC(c4ccccc4)CC3)ccc21 ?
MrgX1 ag: inactive; MrgX1 PAM: inactive; RGS4 inh: inactive; RGS4 pot: inactive; MrgX1 antagonist: -7.08; KCC2 secondary: inactive; KCC2 bumet counter: inactive; KCC2 secondary2: 0.0245; HEK counter1: inactive; KCC2 retest ouab: 0.0169; HEK293 Tl flux2: inactive; MrgX1 antag conf: inactive; HEK293 Ca flux: inactive; HEK293 Ca counter: inactive; HEK293 Ca cntr2: inactive

How did CC(C)Oc1ccc(C(=O)Nc2c3c(nn2C(C)(C)C)CS(=O)(=O)C3)cc1 do in these assays?
MrgX1 ag: inactive; MrgX1 PAM: inactive; RGS4 inh: inactive; RGS4 pot: inactive; MrgX1 antagonist: inactive

Results for COC(=O)c1sc(NC(=O)c2ccc(Cn3cc(Cl)cn3)o2)c(C#N)c1C ?
MrgX1 ag: inactive; MrgX1 PAM: inactive; RGS4 inh: inactive; RGS4 pot: inactive; MrgX1 antagonist: -4.57; KCC2 secondary: inactive; KCC2 bumet counter: inactive; KCC2 secondary2: inactive; HEK counter1: inactive; KCC2 retest ouab: 0.0419; HEK293 Tl flux2: inactive; MrgX1 antag conf: inactive; HEK293 Ca flux: inactive; HEK293 Ca counter: inactive; HEK293 Ca cntr2: inactive

What do the screens show for `Cc1nc(SCC(=O)Nc2cc(C(N)=O)cc(C(N)=O)c2)c2c(C)c(C)sc2n1`?
MrgX1 ag: inactive; MrgX1 PAM: 12.7; RGS4 inh: inactive; Cl transport mod: 37.9; RGS4 pot: inactive; MrgX1 antagonist: inactive; KCC2 secondary: inconclusive; KCC2 bumet counter: 0.0423; KCC2 secondary2: inactive; HEK counter1: 0.0522; KCC2 retest ouab: 0.0451; HEK293 Tl flux2: 0.022; MrgX1 PAM conf: inactive; HEK293 Ca flux: inactive; HEK293 Ca counter: inactive; HEK293 Ca cntr2: inactive

How did CCc1nnc(NC(=O)C2CCC(CNc3c(N4CCC(C)CC4)c(=O)c3=O)CC2)s1 (configuration not stated) do in these assays?
MrgX1 ag: inactive; MrgX1 PAM: inactive; RGS4 inh: inactive; Cl transport mod: inactive; RGS4 pot: inactive; MrgX1 antagonist: inactive

Source: PubChem BioAssay (several laboratories)
